Results: PubChem BioAssay
The source made the active and inactive calls.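 Rule for the calls, unless noted: active = fluorescence slope after compound addition differing from the mean of all tested samples at 99.7% confidence, mostly higher but some lower; inactive = the rest.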

Experiments:
[1] = inhibitors of TNFa-induced NFkB p65 translocation, primary screen, imaging, HUVEC, MLSMR starter and 10KST1 sets (AID 438;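 active = inhibition above 20% together with a positive visual image hit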;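 note: compound added about 3h40 before a 20 min TNFalpha stimulation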;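 for inhibition: signal is the nuclear over cytoplasmic p65 intensity ratio per well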); settings: HUVEC TNFa-induced p65 nuclear translocation; cell count: measured here: nuclei count (cytotoxicity indicator), at 2.08 µM; inhibition: at 2 µM, stronger effect = higher value, 0% TNFa-plus-vehicle, 100% no-TNFa wells
[2] = reduction of polyQ htt aggregates in cells – imaging, exon1htt(103Q)mCFP cells, high-content imaging, primary screen (AID 483;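 active = visual image review flags a hit and inhibition of aggregation exceeds 20%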;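 note: compound exposure lasted 3 days before fixation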;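 for nuclei count: percent of the per-plate median nuclei count of sample wells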); settings: exon1htt(103Q)mCFP cell line, aggregate imaging, at 2 µM; inhibition of aggregation: stronger effect = higher value; nuclei count: measured here: cell count, toxicity
[3] = endothelial E-selectin expression blockers – imaging, HUVEC, immunofluorescence, MLSMR starter and 10KST1 sets, primary screen (AID 487;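 active = visually confirmed hit in the image check and inhibition above 20%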;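 for inhibition: signal is fraction of cell area covered by stained E-selectin grains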;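 for nuclei count: 100% = median nuclei count of all wells on the same plate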); settings: HUVEC TNFalpha-induced E-selectin immunofluorescence imaging, at 2 µM; inhibition: stronger effect = higher value; nuclei count: measured here: cell number, toxicity
[4] = target: Voltage-gated potassium channel subunit beta-2 (Rattus norvegicus) (UniProt P62483); test: inhibitors of rat Kvbeta2 reductase activity – biochemical, NADPH fluorescence, primary screen (AID 622;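 active = fluorescence slope higher than the sample average by over 3 SD, cut at about -0.22 in these data, passing the limit was not always enough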;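 note: slope of raw intensity against log time taken from 70 to 1610 s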); settings: recombinant KvBeta, 4-cyanobenzaldehyde reduction, at 10 µM, stronger effect = higher value
[5] = target: Voltage-gated potassium channel subunit beta-2 (Rattus norvegicus) (UniProt P62483); test: enhancers of rat Kvbeta2 NADPH turnover – biochemical, NADPH fluorescence, primary screen (AID 623;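 active = NADPH fluorescence slope more negative than the mean of all samples by about 3 SD, 99.7% confidence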;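 note: fluorescence intensity change per second fitted from 20 to 320 s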); settings: Recombinant KvBeta, NADPH fluorescence decrease slope, 10 min; at 10 µM; stronger effect = lower value
[6] = target: Muscarinic acetylcholine receptor M4 (Homo sapiens) (UniProt P08173); test: M4-linked GIRK flux change, two-sided – cell-based, HEK293 M4/GIRK, thallium flux, BTC-AM, M4 allosteric agonist project, primary screen (AID 625); settings: at 10 µM, actives lie on both sides;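 note: thallium influx through GIRK channels coupled to M4 in HEK293 cells with BTC-AM dye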
Summary of the method: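 Material: M4/GIRK1/GIRK2 stable HEK293 cell line. Medium: pH 7.3 thallium assay buffer. Dosing: single compound concentration, 10 µM final. Schedule: 1 h dye loading, 2 min kinetic read. Measured by: kinetic fluorescence with BTC-AM dye. Read-out: post-addition slope, 15–24 s, of baseline-normalized fluorescence. Benchmarks: carbachol and DMSO controls.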

[7] = blockers of RIG-like receptor reporter activation – cell-based, Sendai virus stimulus, luciferase, 10K MLSCN set, TLR/RLR signaling modifier project, primary screen (AID 602276;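 active = inhibition at or above 50% at 10 µM; inactive = inhibition below 50%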;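 note: firefly luciferase from ISG56 promoter only with Renilla not read in this screen; 0% = Sendai virus plus DMSO and 100% = medium plus DMSO without virus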); settings: HEK293 RL24 IRF3 luciferase reporter, at 10 µM, stronger effect = higher value
[8] = TLR3 IRF3 reporter activation blockers – cell-based, poly I:C stimulus, luciferase, 10K MLSCN set, primary screen (AID 602277;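 active = inhibition of the reporter signal at or above 50%; inactive = inhibition below 50%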); settings: HEK293-TLR3 RL24 IRF3 luciferase reporter, at 10 µM, stronger effect = higher value

Voltage-gated potassium channel subunit beta-2 (Rattus norvegicus), sequence (P62483 whole entry, looked up): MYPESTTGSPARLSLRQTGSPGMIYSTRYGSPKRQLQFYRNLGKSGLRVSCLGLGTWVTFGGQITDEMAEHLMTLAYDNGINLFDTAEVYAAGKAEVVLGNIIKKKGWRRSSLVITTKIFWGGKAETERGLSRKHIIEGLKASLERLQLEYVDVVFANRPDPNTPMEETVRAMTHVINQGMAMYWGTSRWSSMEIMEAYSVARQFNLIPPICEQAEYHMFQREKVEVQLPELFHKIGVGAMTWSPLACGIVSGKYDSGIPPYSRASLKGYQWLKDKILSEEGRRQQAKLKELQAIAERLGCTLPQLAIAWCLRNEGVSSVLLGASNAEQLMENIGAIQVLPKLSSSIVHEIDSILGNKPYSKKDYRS
Muscarinic acetylcholine receptor M4 (Homo sapiens), sequence (P08173 whole entry, looked up): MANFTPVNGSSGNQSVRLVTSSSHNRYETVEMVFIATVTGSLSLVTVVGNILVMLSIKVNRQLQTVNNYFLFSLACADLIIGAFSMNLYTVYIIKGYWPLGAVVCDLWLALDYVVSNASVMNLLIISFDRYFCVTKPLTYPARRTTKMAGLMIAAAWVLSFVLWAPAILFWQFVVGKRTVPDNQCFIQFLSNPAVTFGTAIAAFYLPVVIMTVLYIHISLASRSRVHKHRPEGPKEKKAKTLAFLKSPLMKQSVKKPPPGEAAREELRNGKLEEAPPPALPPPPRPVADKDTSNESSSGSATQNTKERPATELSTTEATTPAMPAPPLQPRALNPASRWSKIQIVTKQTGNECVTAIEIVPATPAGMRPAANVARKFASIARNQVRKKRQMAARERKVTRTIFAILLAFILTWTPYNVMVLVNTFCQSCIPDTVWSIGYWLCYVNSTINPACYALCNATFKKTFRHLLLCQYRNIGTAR

Row | SMILES | cell count [1] | inhibition [1] | inhibition of aggregation [2] | nuclei count [2] [%] | inhibition [3] | nuclei count [3] [%] | fluorescence slope [4] | NADPH fluorescence slope [5] | fluorescence slope [6] | inhibition [7] | inhibition [8]
1 | CNC(=O)CN(C#N)c1nc(N(C)C)nc(N(C)C)n1 | 349 | -2.3% (inactive) | 5.1% (inactive) | 92.5 | -47.6% (inactive) | 114 | -0.553 (inactive) | -2.5e-05 (inactive) | 0.00632 (inactive) | 6.17% (inactive) | 10.6% (inactive)
2 | CC1(C)Cc2c(sc3ncnc(N)c23)CO1 | 545 | -14.9% (inactive) | 5.4% (inactive) | 114 | -122% (inactive) | 108 | -0.384 (inactive) | -2.5e-05 (inactive) | 0.00833 (inactive) | 15.3% (inactive) | 16.7% (inactive)
3 | CC(C)=CC/C=C1\CCC(C(=O)O)C(C(=O)O)C1 (centres undefined) | 661 | -6.8% (inactive) | -3.8% (inactive) | 116 | -30.8% (inactive) | 100 | -0.52 (inactive) | -1.4e-05 (inactive) | 0.00515 (inactive) | 15.6% (inactive) | 13.1% (inactive)
4 | Cc1ccc(-c2nnn(CC(=O)NC3CC4CCC3C4)n2)cc1 (centres undefined) | 239 | -5% (inactive) | 15.8% (inactive) | 77.6 | 3.6% (inactive) | 102 | -0.563 (inactive) | -4.4e-05 (inactive) | 0.00799 (inactive) | 7.26% (inactive) | -0.548% (inactive)
5 | O=C1NC(=O)C2(CCC(C(=O)O)C2)N1 (centres undefined) | 557 | -17.5% (inactive) | -0.1% (inactive) | 100 | -72.3% (inactive) | 119 | -0.408 (inactive) | 3.7e-05 (inactive) | 0.00541 (inactive) | 13.2% (inactive) | 17.5% (inactive)
6 | COc1cccc2cc(C(=O)N3CCc4ccccc43)c(=O)oc12 | 274 | 4.3% (inactive) | -4.2% (inactive) | 106 | 18.4% (inactive) | 99 | -0.466 (inactive) | -5.5e-06 (inactive) | 0.00512 (inactive) | 8.43% (inactive) | 21% (inactive)
7 | COc1ccccc1-c1c(C)nn2c(N3CCC4(CC3)OCCO4)cc(C)nc12 | 540 | -2.1% (inactive) | -9.7% (inactive) | 91.2 | -42.2% (inactive) | 111 | -0.545 (inactive) | -4.6e-05 (inactive) | 0.00547 (inactive) | 13.5% (inactive) | 12.2% (inactive)
8 | CN(C)C(=O)C12CCC(C)(c3nc4ccccc4nc31)C2(C)C (centres undefined) | 504 | -6.5% (inactive) | -24% (inactive) | 97 | -59.3% (inactive) | 112 | -0.492 (inactive) | -2e-05 (inactive) | 0.00404 (inactive) | -7.12% (inactive) | -15.4% (inactive)
9 | COc1cc(NC(=O)Cc2nn(C)c(=O)c3ccccc23)cc(OC)c1 | 693 | -14.8% (inactive) | -21.4% (inactive) | 106 | -39% (inactive) | 108 | -0.585 (inactive) | -4.8e-05 (inactive) | 0.00514 (inactive) | -12.7% (inactive) | -56.4% (inactive)
10 | CCN(CC)CC(=O)Nc1ccc(-c2nc3cc(NC(=O)CN(CC)CC)ccc3o2)cc1 | 621 | 4.9% (inactive) | -13.9% (inactive) | 102 | 41.6% (inactive) | 100 | -0.0978 (inactive) | -3.8e-06 (inactive) | 0.00522 (inactive) | -12.5% (inactive) | 92.9% (active)
11 | CCn1c(C(=O)N2CCCC(C(=O)O)C2)cc2sccc21 (centres undefined) | 335 | 26.3% (active) | -57.1% (inactive) | 115 | -32.2% (inactive) | 115 | -0.485 (inactive) | 8.2e-05 (inactive) | 0.00595 (inactive) | -2.79% (inactive) | -4.5% (inactive)
12 | O=C(COc1ccccc1Cl)OCC(=O)N1CCN(S(=O)(=O)c2ccccc2)CC1 | 270 | 2.6% (inactive) | -0.5% (inactive) | 107 | -107% (inactive) | 119 | -0.438 (inactive) | 7.9e-05 (inactive) | 0.00565 (inactive) | 16.4% (inactive) | 21% (inactive)
13 | Cc1cc(NC(=O)CSc2ccc3nnc(-c4cccc(F)c4)n3n2)no1 | 619 | -13.6% (inactive) | 10.1% (inactive) | 125 | -55.4% (inactive) | 107 | -0.266 (inactive) | 1e-08 (inactive) | 0.00544 (inactive) | -1.23% (inactive) | -7.4% (inactive)
14 | CCOc1ccccc1Nc1ncnc2ccccc12 | 394 | 9.3% (inactive) | 8% (inactive) | 93.2 | -40.8% (inactive) | 120 | -0.548 (inactive) | -1.6e-05 (inactive) | 0.00457 (inactive) | 5.79% (inactive) | -12% (inactive)
